The subject of test [1] is HL-60. Put plainly: Cytotoxicity against human HL60 cells assessed as inhibition of cell viability at 25 ug/ml after 72 hrs by MTT assay relative to control. Format: functional. Conditions: HL-60, 72 h. Put shortly:
(§1)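 Single-concentration MTT screen at 25 µg/mL for 72 h. Seeding was 3 x 10^5 cells/mL (HL-60, K562) or 1 x 10^5 cells/mL (adherent), with 24 h preincubation. MTT was added for the final 3 h, formazan dissolved in DMSO and absorbance read at 560 nm. Results are given as percent inhibition ± SD.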

The subject of test [2] is HEp-2. Put plainly: Cytotoxicity against human Hep2 cells assessed as inhibition of cell viability at 25 ug/ml after 72 hrs by MTT assay relative to control. The test is classed as functional. To be noted: HEp-2, 72 h. In short, it runs like this: as §1
Test [3] relates to NCI-H292. As to the kind of experiment: Cytotoxicity against human NCI-H292 cells assessed as inhibition of cell viability at 25 ug/ml after 72 hrs by MTT assay relative to control. The test is classed as functional. To be noted: NCI-H292, 72 h. Put shortly:
as §1

For test [4], the system named is K562. As to the kind of experiment: Cytotoxicity against human K562 cells assessed as inhibition of cell viability at 25 ug/ml after 72 hrs by MTT assay relative to control. Format: functional. To be noted: K562, 72 h. Put shortly:
as §1

Test [5] relates to HT-29. Put plainly: Cytotoxicity against human HT-29 cells assessed as inhibition of cell viability at 25 ug/ml after 72 hrs by MTT assay relative to control. To be noted: HT-29, 72 h. The test is classed as functional. Put shortly: as §1
A further test deals with PBMC. As to the kind of experiment: Cytotoxicity against human PBMC cells assessed as inhibition of cell viability after 72 hrs by alamar blue assay. Format: cell-based. In short, it runs like this:
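PBMC from healthy donors were grown in RPMI-1640 with 20% FBS and 2% phytohaemagglutinin, then plated at 10^6 cells/mL. After 24 h, compounds (0.048–25 µg/mL, in DMSO) were added for 72 h. Resazurin was added for the final 24 h and absorbance read at 570 and 595 nm as percent of control.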

The test system of another test is Erythrocyte. As to the kind of experiment: Hemolytic activity in human erythrocytes after 1 hr by spectrophotometric method. Format: ADME, cell-based. Put shortly: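 Human erythrocytes as a 2% suspension in 0.85% NaCl with 10 mM CaCl2 were exposed to 0.78–250 µg/mL for 1 h at room temperature. After centrifugation, released haemoglobin in the supernatant was read at 540 nm. Triton X-100 (1%) served as positive control; EC50 is the concentration giving 50% haemolysis.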

Test [6] concerns HL-60. As to the kind of experiment: Cytotoxicity against human HL60 cells assessed as inhibition of cell viability after 72 hrs by MTT assay. Format: functional, cell-based. To be noted: HL-60, 72 h. In short, it runs like this: (§2)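 MTT assay. Leukaemic lines were seeded at 3 x 10^5 cells/mL and adherent lines at 1 x 10^5 cells/mL, then preincubated 24 h. Compounds were added at 0.098–25.0 µg/mL for 72 h, with MTT for the last 3 h. Formazan was dissolved in DMSO and read at 560 nm. IC50 came from regression; triplicate, two independent experiments.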

In test [7] the test system is HEp-2. As to the kind of experiment: Cytotoxicity against human Hep2 cells assessed as inhibition of cell viability after 72 hrs by MTT assay. The test is classed as functional, cell-based. Conditions: HEp-2, 72 h. In short, it runs like this: as §2
The test system of test [8] is HT-29. Put plainly: Cytotoxicity against human HT-29 cells assessed as inhibition of cell viability after 72 hrs by MTT assay. Conditions: HT-29, 72 h. Format: functional, cell-based. Put shortly: as §2
The test system of test [9] is NCI-H292. Put plainly: Cytotoxicity against human NCI-H292 cells assessed as inhibition of cell viability after 72 hrs by MTT assay. Format: functional, cell-based. To be noted: NCI-H292, 72 h. In short, it runs like this: as §2
Test [10] relates to K562. Put plainly: Cytotoxicity against human K562 cells assessed as inhibition of cell viability after 72 hrs by MTT assay. The test is classed as functional, cell-based. To be noted: K562, 72 h. In short, it runs like this:
as §2

For `Fc1ccc(-c2csc(N/N=C/c3ccc(C(F)(F)F)cc3)n2)cc1`, the inhibition at 25 µg/mL in the test with HL-60 [1] turned out to be 58.1%; with HEp-2 [2] it was 62.6%; in the test on NCI-H292 [3], 78.8%; in the test on K562 [4], 61.6%; with HT-29 [5], 70.1%.

`COc1ccc(-c2cs/c(=N/N=C/c3ccc(C(F)(F)F)cc3)n2C)cc1`: the inhibition at 25 µg/mL in the test on HL-60 [1] amounted to 67.8%; in the test with HEp-2 [2] it was 53.7%; in the test with NCI-H292 [3] it was 68.3%; with K562 [4], 50.4%; with HT-29 [5] it was 62.5%.

As to `CNC(=S)N/N=C/c1ccc(C(F)(F)F)cc1`, the inhibition at 25 µg/mL in the test with HL-60 [1] is 94.6%; with HEp-2 [2] it was 88.1%; with NCI-H292 [3], 93.3%; with K562 [4], 82.6%; in the test with HT-29 [5] it was 88.7%. The IC50 in the test with PBMC was 93.3 µM; with HL-60 [6], 17.2 µM; with HEp-2 [7] it was 12.6 µM; in the test on HT-29 [8], 5.06 µM; in the test with NCI-H292 [9], 20.8 µM; in the test on K562 [10] it was 13.2 µM. For the same molecule, the 50% effective concentration (EC50) in the test on Erythrocyte is over 250 µg/mL.

On to `FC(F)(F)c1ccc(/C=N/Nc2nc(-c3cccc4ccccc34)cs2)cc1`, for which the inhibition at 25 µg/mL with HL-60 [1] came out at 39.1%; with HEp-2 [2] it was 28.5%; with NCI-H292 [3], 35.7%; with K562 [4] it was 44.9%; in the test on HT-29 [5], 45.8%.

Take `FC(F)(F)c1ccc(/C=N/Nc2nc(-c3ccc(Br)cc3)cs2)cc1`: the inhibition at 25 µg/mL was 46.7% in the test on HL-60 [1]; 17.1% in the test on HEp-2 [2]; 64.2% with NCI-H292 [3]; 25% in the test on K562 [4]; 67.4% in the test on HT-29 [5].

As to `COc1ccc(-c2csc(N/N=C/c3ccc(C(F)(F)F)cc3)n2)cc1`, the inhibition at 25 µg/mL was determined as 89.1% with HL-60 [1]; 78.2% with HEp-2 [2]; 68.5% in the test on NCI-H292 [3]; 61.5% in the test with K562 [4]; 76.2% with HT-29 [5]. Moreover, the IC50 in the test on PBMC is 130 µM; in the test with HL-60 [6], 3.67 µM; with HEp-2 [7], 11.3 µM; in the test with HT-29 [8] it was 22.7 µM; in the test with NCI-H292 [9] it was over 66.2 µM; in the test with K562 [10], over 66.2 µM. In the test on Erythrocyte, this molecule displayed an EC50 of over 250 µg/mL.

With `FC(F)(F)c1ccc(/C=N/Nc2nc(-c3ccc(Cl)c(Cl)c3)cs2)cc1`, the inhibition at 25 µg/mL with HL-60 [1] came out at 96.4%; with HEp-2 [2], 83.5%; with NCI-H292 [3], 98.2%; in the test with K562 [4] it was 47.8%; with HT-29 [5] it was 84%. The IC50 in the test on PBMC was 65.6 µM; in the test with HL-60 [6], 4.23 µM; in the test on HEp-2 [7] it was 10.4 µM; in the test with HT-29 [8] it was 12.2 µM; with NCI-H292 [9] it was 6.57 µM; with K562 [10], over 60.1 µM. The molecule further yielded an EC50 in the test on Erythrocyte of over 250 µg/mL.

In the case of `Fc1ccc(-c2cs/c(=N/N=C/c3ccc(C(F)(F)F)cc3)n2-c2ccccc2)cc1`, the inhibition at 25 µg/mL was determined as 26.2% in the test on HL-60 [1]; 22% in the test on HEp-2 [2]; 41.8% in the test with NCI-H292 [3]; 59.1% with K562 [4]; 74.6% in the test on HT-29 [5].

For the molecule `FC(F)(F)c1ccc(/C=N/Nc2nc(-c3ccc(Cl)cc3)cs2)cc1`, the inhibition at 25 µg/mL with HL-60 [1] turned out to be 61.4%; with HEp-2 [2], 33%; in the test with NCI-H292 [3], 67.7%; with K562 [4], 50.5%; with HT-29 [5], 40.1%.

Regarding `Cc1ccc(-c2csc(N/N=C/c3ccc(C(F)(F)F)cc3)n2)cc1`, the inhibition at 25 µg/mL in the test on HL-60 [1] stood at 45.2%; in the test with HEp-2 [2] it was 59.9%; in the test on NCI-H292 [3], 62.3%; in the test with K562 [4] it was 20.9%; in the test on HT-29 [5] it was 42.7%.

Take `O=[N+]([O-])c1ccc(-c2csc(N/N=C/c3ccc(C(F)(F)F)cc3)n2)cc1`: the inhibition at 25 µg/mL in the test on HL-60 [1] came out at 80.2%; in the test with HEp-2 [2], 90%; with NCI-H292 [3], 96.3%; in the test on K562 [4] it was 87.2%; in the test on HT-29 [5], 59.3%. Further, the IC50 with PBMC is 53.2 µM; in the test on HL-60 [6], 11.5 µM; in the test on HEp-2 [7], 27.3 µM; in the test on HT-29 [8], over 63.6 µM; with NCI-H292 [9], 7.41 µM; with K562 [10], 16.9 µM. This molecule registered a half-maximal effective concentration (EC50) with Erythrocyte of over 250 µg/mL.

In the case of `Cn1c(-c2ccc([N+](=O)[O-])cc2)cs/c1=N/N=C/c1ccc(C(F)(F)F)cc1`, the inhibition at 25 µg/mL with HL-60 [1] is 83.2%; in the test with HEp-2 [2] it was 84.8%; in the test with NCI-H292 [3], 44.1%; with K562 [4], 59.8%; in the test on HT-29 [5], 75.1%. Moreover, the IC50 was 140 µM in the test on PBMC; 11.8 µM in the test with HL-60 [6]; 26.4 µM in the test on HEp-2 [7]; 47.8 µM in the test with HT-29 [8]; over 61.4 µM in the test on NCI-H292 [9]; over 61.4 µM in the test on K562 [10]. In addition, the EC50 with Erythrocyte is over 250 µg/mL.

On to `FC(F)(F)c1ccc(/C=N/NC(=S)Nc2ccccc2)cc1`, for which the inhibition at 25 µg/mL in the test on HL-60 [1] came to 37.7%; in the test with HEp-2 [2], 63.6%; in the test on NCI-H292 [3], 58.4%; in the test with K562 [4], 71.2%; in the test on HT-29 [5] it was 74.7%.

On to `FC(F)(F)c1ccc(/C=N/N=c2/scc(-c3ccc(Cl)cc3)n2-c2ccccc2)cc1`, for which the inhibition at 25 µg/mL in the test on HL-60 [1] was 28.4%; with HEp-2 [2], 58.7%; with NCI-H292 [3], 87.8%; in the test with K562 [4] it was 59%; in the test with HT-29 [5], 82.2%.

Turning to `Cn1c(-c2ccc(Cl)cc2Cl)cs/c1=N/N=C/c1ccc(C(F)(F)F)cc1`, the inhibition at 25 µg/mL is 43.5% in the test with HL-60 [1]; 33.5% with HEp-2 [2]; 35.7% in the test with NCI-H292 [3]; 69.7% with K562 [4]; 52.7% in the test on HT-29 [5].

Turning to `Cc1sc(N/N=C/c2ccc(C(F)(F)F)cc2)nc1-c1ccccc1`, the inhibition at 25 µg/mL with HL-60 [1] was determined as 30.9%; in the test with HEp-2 [2], 29.5%; in the test with NCI-H292 [3], 60.9%; in the test on K562 [4], 25%; with HT-29 [5], 46.2%.

As for `COc1ccc(-c2cs/c(=N/N=C/c3ccc(C(F)(F)F)cc3)n2-c2ccccc2)cc1`, the inhibition at 25 µg/mL is 36.7% in the test with HL-60 [1]; 81.8% in the test on HEp-2 [2]; 66.3% with NCI-H292 [3]; 59.2% in the test on K562 [4]; 58.5% in the test on HT-29 [5].

For `FC(F)(F)c1ccc(/C=N/N=c2/scc(-c3ccc(Cl)cc3Cl)n2-c2ccccc2)cc1`, the results for the inhibition at 25 µg/mL in the test on HL-60 [1] and in the test on NCI-H292 [3] were 14.4% and 38.5%, respectively.

As to `FC(F)(F)c1ccc(/C=N/Nc2nc(-c3ccccc3)cs2)cc1`, the results for the inhibition at 25 µg/mL with HL-60 [1], in the test with HEp-2 [2] and in the test on NCI-H292 [3] were 40.6%, 34.7% and 49.8%, respectively.

With `O=[N+]([O-])c1cccc(-c2csc(N/N=C/c3ccc(C(F)(F)F)cc3)n2)c1`, the inhibition at 25 µg/mL in the test with HL-60 [1] was found to be 77.4%; in the test with HEp-2 [2], 84.3%; in the test with NCI-H292 [3], 75.1%; with K562 [4] it was 75.5%; in the test with HT-29 [5], 79.4%. The IC50 with PBMC worked out at 151 µM; in the test with HL-60 [6], 29.3 µM; in the test with HEp-2 [7] it was 34.2 µM; in the test with HT-29 [8], 23.9 µM; in the test on NCI-H292 [9], 22.8 µM; in the test on K562 [10], 10.2 µM. The molecule further showed an EC50 with Erythrocyte of over 250 µg/mL.

The record behind these values is ChEMBL document CHEMBL4251647, “Synthesis, anticancer activity and mechanism of action of new thiazole derivatives” (Eur J Med Chem, 2018).
